Drawing on the RNAGym collection of RNA variant scans (doi:10.1126/science.aae0568), this text covers yeast fitness for 167 variants.

Variants at the floor of the assay were thinned out. Bounds are passed on as bounds.

The labels stand for the following.
B1: tRNA (parent)
chain: GUUCCGUUGGCGUAAUGGUAACGCGUCUCCCUCCUAAGGAGAAGACUGCGGGUUCGAGUCCCGUACGGAACG

The variants in this data set derive from B1. Description: yeast fitness relative to wild type (ratio to wild type); higher = fitter; tRNA-Arg(CCU), competitive growth, 37 C, YPD. In a few lines:
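For this measurement, the tRNA-Arg(CCU) gene was varied by chemical synthesis at a 3% per-site mutation rate across 69 sites, and each variant was placed at the native genomic locus in Saccharomyces cerevisiae. The pooled strains went through a 24-hour competition in YPD at 37°C in six parallel replicates, with amplicons from start and end populations read by 100-nucleotide paired-end sequencing. Darwinian fitness relative to wild type followed from the change in each genotype's frequency. Genotypes needed ≥ 100 starting reads, and estimates < 0.5 were set to 0.5.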
For U2A G25A U32C, the yeast fitness stood at 0.903.
With C4G C30A A42C the figure was not above 0.5; with G6A C33G G48A U54C C66G A70C, not above 0.5.
With C22G C30A C61U the figure was 0.545; with C5U C29A A69C, not above 0.5; with G6U, 0.918.
With G9A C30G the figure was 0.707.
On to U2G G10C A40G A57G, for which the yeast fitness is not above 0.5.
Then C29A G50C U64C, with not above 0.5; and U19A A37U A43G A57G, with 0.594; and C22A C61G, with 0.594.
With U2C U28A G67A the figure was not above 0.5; with C4A U32C G48C C55U, not above 0.5; with A21G C49U A65C, 0.747.
Then C24G G50A A57G, with not above 0.5; and A15C C31U U32C, with 0.5; and A20U C34U, with 0.652.
In the case of C11G A15C G18A C30G U47G G67A, the yeast fitness was 0.656.
For the variant C5G C29A G52A, the yeast fitness was 0.695.
With G9C A37U G52A, the yeast fitness was not above 0.5.
G18A G51A A57U: the yeast fitness came out at 0.536.
As for G9A C24G C49U C55G G58A, the yeast fitness is not above 0.5.
As to A40C C49G A65G, the yeast fitness stood at 0.584.
With G9C C29A C34U the figure was not above 0.5; with C27G A45U G56C, 0.531.
Then A42G U59A, with 0.939.
Then A20C C24G C29G A37G C66G, with not above 0.5; and A21U C30G G48A, with not above 0.5.
For the variant C5U A14C A21C U53G A57C, the yeast fitness was not above 0.5.
With C5U A14C A69C the figure was not above 0.5; with A45C G67A, 0.814.
With C11U C31A C55G C60A A70G the figure was 0.535; with A42G G48A G51C, not above 0.5.
Consider U2C C46U U59C, for which the yeast fitness is 0.705.
Then C11U C33G, with 0.734; and G6A C11U G68A, with not above 0.5; and C22G C29G, with 0.546.
Consider G52A C60U, for which the yeast fitness was 0.579.
With A15G C46A the figure was 0.884; with A15G C46U, 0.987.
Consider A15G A20U C34A, for which the yeast fitness is not above 0.5.
With C27A U28A G41A G48A the figure was 0.75.
With C5U U7G A14G C30A A65C the figure was 0.704; with G6C G68C, 0.874; with A20C C49A G52A C61U, not above 0.5.
For the variant U7C C11U C34A A45C G68A, the yeast fitness is not above 0.5.
Then G10A C33U A65C, with not above 0.5.
For the variant G12A C49U C66A, the yeast fitness was not above 0.5.
Consider C11U U35A G56C, for which the yeast fitness was not above 0.5.
Then G17A A36G C66U, with 0.65; and C11U C22U G44C U64G, with 0.534.
With A37C C55G the figure was 0.607; with U16A A20U C24G C31A C33G C61A G67C, not above 0.5; with U3G C11U U64C, not above 0.5.
Regarding C29G A40U C66U, the yeast fitness is not above 0.5.
Turning to C29G U35C U54C U64C, the yeast fitness is not above 0.5.
In the case of A57G A70C, the yeast fitness was 0.859.
With C22G C30G U59A the figure was not above 0.5; with A37U C60U C62G U64A A69U, not above 0.5.
As for A45U G68A, the yeast fitness was found to be 0.926.
Then C11A G17C A43G, with not above 0.5; and C4G G48U C66U, with not above 0.5; and C4A C22G A40C G67A, with 0.61.
With G6A G9A the figure was 0.969.
Consider U3C G48C C66U, for which the yeast fitness was found to be 0.761.
As to U7G C33U, the yeast fitness came out at 0.749.
For the variant A15U G56C G67U, the yeast fitness is not above 0.5.
With U26C G58A the figure was 1; with G25A C30G G58C C66A, not above 0.5.
Then G10A G44A C66U, with 0.534; and C4U C55A A65U, with not above 0.5; and G51A G63U C66A, with not above 0.5.
With A36U G56A the figure was 0.574; with C4A C24U G58A C62U, 0.587.
As for A14C A15G, the yeast fitness stood at 0.675.
As to A20G U26C, the yeast fitness stood at 0.984.
With G10A G52A the figure was 0.53.
Then U13A C34U A36G, with not above 0.5; and G9C C30U U53C, with not above 0.5.
Then G56C C62G G68C, with 0.56; and C5G C30U U32C G44C, with not above 0.5.
With C11U G50A G63A A65U, the yeast fitness is not above 0.5.
Take C5G A42C A70C: the yeast fitness was determined as 0.689.
Then G9C U26G, with 0.684; and U19G A20U G52A, with 0.698; and G6C C22A G41A G44C, with not above 0.5.
For G23A G48C C55G, the yeast fitness is not above 0.5.
Then G6A G9C C11G C34U A57U, with not above 0.5.
Turning to C5A U35C G44A G48C C55G A70C, the yeast fitness is not above 0.5.
Then C5G A21G G44A G58C, with 0.616; and C60G C66G A69G, with 0.593; and C34G A42U G44A A45C G48C U64A, with not above 0.5.
Then C5G C29U A37U G38C, with not above 0.5; and A21C C22U G38C A40C, with not above 0.5; and C5A C33G C49U C61G A69C, with not above 0.5.
Then U3G A15U A36G, with not above 0.5; and C33G G67A, with 0.672; and C24G U26A C33U, with not above 0.5.
As for U26C C49G, the yeast fitness amounted to 0.842.
With G6A A20U C27A A57U C62A the figure was not above 0.5.
With C11A G12A C29U G48A G50A, the yeast fitness is not above 0.5.
Then C55A U64A, with 0.619.
Then C22U G52C U54C, with not above 0.5; and C24G C34G G44C, with not above 0.5.
Turning to A14G G17C C22G, the yeast fitness was not above 0.5.
With A15G C27G A36U G39C A69C the figure was not above 0.5; with U3C U35C A57G, 0.541.
Turning to C46U C61U, the yeast fitness was 0.956.
With C5A C60A the figure was 0.651; with A20U A42U U59A, 0.59.
With C5U A14U U16A the figure was not above 0.5; with C11G A14G U26A U35A, not above 0.5.
With U2A G6A the figure was 0.775.
C5G C49A: the yeast fitness worked out at 0.624.
As to U26C U35A C62U, the yeast fitness was determined as 0.523.
Regarding C5U A15U C30G C33G A40G A43U, the yeast fitness is not above 0.5.
With A15G C27G A70U the figure was 0.543.
With C31G A57U A69C A70G the figure was not above 0.5; with U13C C46U, 0.886.
Regarding C31U A37U A70U, the yeast fitness was 0.558.
Then G23C A42G G56A, with not above 0.5; and G9C C30U A37G C55G, with not above 0.5; and A21G A40G A42U U59G, with not above 0.5.
With C4A U19A C27U the figure was 0.562; with U26A U54A, 0.589.
Then A37C A42G, with 0.777; and C30U G58A C61G G68C A70U, with not above 0.5; and C4G A21U C49G C66G G68C, with 0.673.
As to A14C A43C A57G C66U, the yeast fitness is not above 0.5.
Then C5U G23A G25C, with 0.65.
On to C62U A70U, for which the yeast fitness was 0.996.
C4G G9A G12C C29A G50C: the yeast fitness was not above 0.5.
Then U2G C24U C29G C61G, with 0.635.
Turning to G9C C27G C29G A36C, the yeast fitness was not above 0.5.
As to G9A U13C A21U A36G A40C A69U, the yeast fitness is not above 0.5.
Turning to A14U C29G U53C U54G, the yeast fitness is 0.571.
For A20C U59A A65C A70C, the yeast fitness is not above 0.5.
For U3C A20G U59C A69C, the yeast fitness was found to be 0.79.
Then G6A A21C A42G, with 0.692; and G9A G39C G44C C55A, with 0.606.
Then U2A U19G A70U, with 0.68.
For the variant U13A G63A, the yeast fitness was determined as 0.853.
Then A20G C34G A37C C66U, with not above 0.5; and G17A G48C C62A, with 0.549; and G10C G25C G38C A40G A42G U64A G68A, with 0.515.
With U28G A45C the figure was 0.655; with G39A C46U, 0.978; with C4A C5U G17A C30U G68C, not above 0.5.
With C4U C31U A37U G67A G68A the figure was not above 0.5.
Consider C4A A15C A70U, for which the yeast fitness was not above 0.5.
As to G6A U8C G10A U19C G41A U47C, the yeast fitness is not above 0.5.
Then C22A G67U, with 0.774; and C29U C49G C60A, with not above 0.5; and A20U C27A, with 0.717.
On to A15G A20G G48A, for which the yeast fitness came to 0.738.
Turning to C22U A42U G51C, the yeast fitness was determined as 0.647.
C5U U32G A36U G68C: the yeast fitness is not above 0.5.
For the variant C11A G18A A36G A42C C66U, the yeast fitness turned out to be 0.658.
With U13G C24G A36C A40U G48A the figure was 0.525; with G41A A57U C60A G68C, not above 0.5; with A14U C49A A57G, 0.542.
With C4A U13A G18A G68C the figure was not above 0.5; with C11G G51A C60U, 0.79; with A21G C62G, 1.02.
With U7A G58A the figure was 0.635; with U7G U26C, 0.88.
With C11G C30U A37C C46U A57C, the yeast fitness is not above 0.5.
